Calb FLC = affects C. albicans growth with fluconazole; AID 1979; 0.57% of 300,000 active; growth inhibition, % (test concentration not listed); C. albicans CaCi-2 (fluconazole-resistant clinical isolate) + fluconazole, Alamar Blue growth, 48 h;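 active = growth inhibition above about 58% in most replicates, limit read from the data, passing the limit was not always enough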;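 note: all wells also contain fluconazole at 8 µg/ml as a sub-toxic cotreatment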
NLRP3 yeast inh = blocks the NALP3 inflammasome reconstituted in yeast; inhibition, % at 10 µM; 0.39% of 330,000 active; Yeast reconstituted NLRP3/ASC/caspase-1, beta-gal luminescence, 24 h;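 active = inhibition of 50% or more; inactive = inhibition below 50%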
Beta apoptosis = blocks beta cell apoptosis | INS-1E cytokine-induced death, ATP luminescence, 48 h; percent of positive-control rescue, neutral wells zero | protection from apoptosis, % (test concentration not listed) | 0.8% of 300,000 active | AID 435005;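 active = Every replicate reaches about 75%, or at least half do and their mean reaches it too, limit read from the data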;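 note: higher means more ATP so stronger rescue from cytokine killing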
T cruzi repl = T. cruzi replication inhibition; T. cruzi beta-gal in NIH3T3, luminescence, 90 h; inhibition, % (test concentration not listed); 1.4% of 300,000 active;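 active = mean inhibition across valid replicates above about 55%, limit read from the data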;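 note: signal also drops with host cell toxicity which is not excluded here; higher percent means less beta-gal luminescence so fewer parasites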
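Read-out: Parasite load inhibition, % | Test system: Mouse NIH/3T3 fibroblasts infected with β-gal-expressing T. cruzi Tulahuen C4 | Amount: 5,000 cells/well | Medium: DMEM, 2% fetal bovine serum | Signal: GalScreen β-gal luminescence, detergent lysis, 60 min | Timing: 3 h attach, ≥90 h co-culture | Also added: Tulahuen C4 trypomastigotes, 5000/well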
Mdm2-MdmX inh = inhibitors of human Mdm2/MdmX interaction. 3% of 330,000 active. SaOS-2 split-luciferase Mdm2/MdmX complementation, luminescence. inhibition, % at 8 µM;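 active = inhibition of at least 50% at 8 µM in the primary screen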
Target sequence (O15151 whole entry, looked up): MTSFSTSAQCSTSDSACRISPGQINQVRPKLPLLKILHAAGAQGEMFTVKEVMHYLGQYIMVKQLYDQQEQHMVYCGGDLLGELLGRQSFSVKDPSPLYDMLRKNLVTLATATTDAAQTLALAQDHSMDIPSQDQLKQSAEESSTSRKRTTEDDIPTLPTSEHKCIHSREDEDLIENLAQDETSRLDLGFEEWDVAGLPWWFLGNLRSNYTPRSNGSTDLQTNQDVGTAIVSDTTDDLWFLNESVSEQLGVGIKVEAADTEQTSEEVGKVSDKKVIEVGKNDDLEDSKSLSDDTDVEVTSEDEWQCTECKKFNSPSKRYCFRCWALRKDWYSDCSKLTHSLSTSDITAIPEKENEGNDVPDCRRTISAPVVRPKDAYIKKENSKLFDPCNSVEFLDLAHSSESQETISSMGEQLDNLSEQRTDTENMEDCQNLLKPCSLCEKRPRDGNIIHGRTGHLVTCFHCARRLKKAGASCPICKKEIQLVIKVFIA
Target sequence (Q00987 whole entry, looked up): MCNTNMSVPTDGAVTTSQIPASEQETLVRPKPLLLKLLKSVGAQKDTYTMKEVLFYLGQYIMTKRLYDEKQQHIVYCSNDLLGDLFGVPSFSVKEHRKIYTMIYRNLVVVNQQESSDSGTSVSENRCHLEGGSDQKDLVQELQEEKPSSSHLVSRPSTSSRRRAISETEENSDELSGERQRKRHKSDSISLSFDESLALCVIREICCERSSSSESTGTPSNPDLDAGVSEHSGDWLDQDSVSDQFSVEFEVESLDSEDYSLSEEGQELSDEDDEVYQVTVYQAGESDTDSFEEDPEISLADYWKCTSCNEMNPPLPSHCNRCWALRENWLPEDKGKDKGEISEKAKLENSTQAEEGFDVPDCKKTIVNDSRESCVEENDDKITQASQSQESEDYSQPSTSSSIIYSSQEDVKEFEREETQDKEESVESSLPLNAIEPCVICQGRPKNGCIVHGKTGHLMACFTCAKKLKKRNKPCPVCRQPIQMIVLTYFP
CSC inhib = blocks cancer stem cells. cancer stem cell-like cells viability, luminescence. inhibition, % at 7.5 µM. 1.1% of 300,000 active. AID 2717; in the data active = inhibition above about 75%; tested in HMLE shEcad cells
NALP3 yeast conf = confirmation of NALP3 inhibitors in yeast; shares compounds with NLRP3 yeast inh; yeast expressing human NALP3, luminescence; inhibition, % at 10 µM; 81% of 1,300 active; AID 435006; in the data active = inhibition above about 48%
Casp1 ASC ctr = active in yeast caspase-1-ASC counter-screen for NALP3 inhibitors; shares compounds with NLRP3 yeast inh; yeast expressing Caspase-1-ASC, luminescence counter screen; inhibition, % at 10 µM; 66% of 1,000 active; AID 488784
NALP3 retest = confirmation retest of NALP3 inhibitors in yeast. yeast expressing human NALP3, luminescence read-out. inhibition, % at 10 µM. AID 488794. 53% of 1,000 active. shares compounds with NLRP3 yeast inh
Large screens that a line does not name were inactive (follow-up assays come after a bar, where shown). Sampled rows, rich in hits. Any-hit rate of the full collection: about 5.3%. Cut-off read from the data, not from the text of the source, unless noted: active = inhibition above about 50%; inactive = the rest.

O=C(Cc1ccccc1[N+](=O)[O-])NNC(=O)Nc1ccc2c(c1)OCO2	none
CCc1sc(C(=O)N2CCc3ccccc32)cc1C	NLRP3 yeast inh 51.1 | NALP3 yeast conf inactive
O=S1(=O)C=C(Sc2nc3ccccc3s2)c2ccccc21	NLRP3 yeast inh 62, Beta apoptosis 122, T cruzi repl 69, CSC inhib 141 | NALP3 yeast conf 64 | Casp1 ASC ctr 86 | NALP3 retest 59
CC(=O)Oc1ccc2occ(C(=O)c3cccs3)c2c1	NLRP3 yeast inh 75 (no result: Beta apoptosis) | NALP3 yeast conf 88 | Casp1 ASC ctr 81 | NALP3 retest 77
C/C(=N/Nc1ncc(Br)cn1)c1ccc(Br)cc1	NLRP3 yeast inh 54.8 | NALP3 yeast conf 70.3 | Casp1 ASC ctr 60.8 | NALP3 retest 51.8
CCn1c(O)c(C=Nc2ccccc2)sc1=S	NLRP3 yeast inh 54.0 | NALP3 yeast conf 58.5 | Casp1 ASC ctr 55.6 | NALP3 retest 60.2
CC(C)C1Nc2ccc(C(=O)NCc3ccco3)cc2NC1=O (stereo not given)	none
COc1cc(C(=O)N2CCN(c3ccccn3)CC2)cc(OC)c1OC	none
O=C(NCCNCCO)c1c(O)c2cccc3c2n(c1=O)CCC3	NLRP3 yeast inh 53.2 | NALP3 yeast conf 62.8 | Casp1 ASC ctr inactive | NALP3 retest inactive
CN=c1oc2ccc(Cl)cc2cc1C(N)=O	NLRP3 yeast inh 51 | NALP3 yeast conf inactive | Casp1 ASC ctr inactive | NALP3 retest inactive
c1ccc(-c2nc(N3CCOCC3)c3ccccc3n2)nc1	none
CCOc1ccc(NCC(=O)Nc2ccc(Cl)cc2C)cc1	none
CCN(CC)c1nc(C(N)=O)cc(-c2ccccc2)n1	NLRP3 yeast inh 53 | NALP3 yeast conf inactive | Casp1 ASC ctr 65 | NALP3 retest inactive
CCCC/C(O)=N\S(=O)(=O)c1ccc(N=NN(C)C)cc1	none
COc1ccc(CCNC(=O)c2ccc3ccccc3n2)cc1	NLRP3 yeast inh 52.3 | NALP3 yeast conf 67.2 | Casp1 ASC ctr inactive | NALP3 retest inactive
CCOC(=O)c1c(C)[nH]c(C)c1S(=O)(=O)NCCCN1CCOCC1	none
COc1cccc(/C=N/NC(=O)c2nc(-c3ccccc3)cc(-c3ccccc3)n2)c1	none (no result: Beta apoptosis)
Cc1cc(C)c2[nH]c(O)c(N=NC(=S)NCC3CCCO3)c2c1 (stereo not given)	none
c1ccc2c(c1)Cn1c-2nc2ccccc21	NLRP3 yeast inh 70 | NALP3 yeast conf 73 | Casp1 ASC ctr 84 | NALP3 retest 77
C[C@]12CC[C@H](O)CC1=CCC1C2CC[C@@]2(C)C1CCC21OCCO1 (stereo not given in full)	NLRP3 yeast inh 56.8 (no result: Calb FLC, T cruzi repl) | NALP3 yeast conf 62.5
CC1CCc2c(nc3sc4c(c3c2N)CCCC4)C1 (stereo not given)	NLRP3 yeast inh 54 | NALP3 yeast conf 77 | Casp1 ASC ctr 67 | NALP3 retest 58
CC(NC(=O)[C@H](Cc1c[nH]c2ccccc12)NC(=O)[C@@H]1Cc2ccccc2CN1)c1ccccc1 (stereo not given in full)	none
O=C(O)c1cc(-c2ccco2)nn1-c1cccc(Cl)c1	none
COc1ccc(CCn2c(=N)c(C(=O)NCC3CCCO3)cc3c(=O)n4ccccc4nc32)cc1 (stereo not given)	none
C[C@]12CCC(=O)C[C@@H]1CC[C@@H]1[C@@H]2CC[C@]2(C)[C@@H](C(=O)COC(=O)CCC(=O)O)CC[C@@H]12	NLRP3 yeast inh 54.0 | NALP3 yeast conf 77.3 | Casp1 ASC ctr 50.7 | NALP3 retest inactive
CCc1ccc(NC(=O)CSc2nc3cc(C(=O)OC)ccc3c(=O)n2Cc2ccco2)cc1	none
Cc1ccc(S(=O)(=O)N/N=C2/CC(c3ccccc3)Oc3ccccc32)cc1[N+](=O)[O-] (stereo not given)	none
CC(=O)c1cccc([N+](=O)[O-])c1	none (no result: Calb FLC, T cruzi repl)
CC(=NNC(=O)c1cc(C)nc2ccccc12)c1ccc(N2CCOCC2)cc1	none (no result: Calb FLC, T cruzi repl)
CCOC(=O)c1ccc2c(c1)NCc1cccc(OC)c1O2	NLRP3 yeast inh 54 (no result: Beta apoptosis) | NALP3 yeast conf 63 | Casp1 ASC ctr inactive | NALP3 retest inactive
Cc1c(CCOC(=O)C23CC4CC(CC(C4)C2)C3)sc[n+]1Cc1ccccc1	none
Cc1nc2ccc(NC(=O)N3CCOCC3)cc2nc1C	none (no result: Beta apoptosis)
CCOc1ccc2nc(N/C(N)=N/C(=S)Nc3cccc(C)c3)nc(C)c2c1	none
CSCCC(NC(=O)c1ccccc1)C(=O)NCCCSc1ccccc1 (stereo not given)	none (no result: Calb FLC, T cruzi repl)
CC(C)Cc1nnc(NC(=O)CCC(=O)NC2CC2)s1	none
CC1CC(C)(C)N(C(=O)CN2C(=O)c3ccccc3C2=O)c2ccccc21 (stereo not given)	NLRP3 yeast inh 52.4 | NALP3 yeast conf inactive
Cn1c(Cl)c(C(=O)Nc2ccccc2)c2ccccc21	NLRP3 yeast inh 60 (no result: Calb FLC, T cruzi repl) | NALP3 yeast conf 82 | Casp1 ASC ctr 56 | NALP3 retest 51
CN(C(=O)COC(=O)c1cc(S(=O)(=O)N2CCCCC2)ccc1Cl)c1ccccc1	none (no result: Calb FLC, T cruzi repl, CSC inhib)
CN(C)c1ncc(CN2CCC(CO)(CCCc3ccccc3)CC2)s1	NLRP3 yeast inh 70.0, T cruzi repl 56.4 | NALP3 yeast conf inactive
C(=C\c1nc2ccccc2[nH]1)/c1ccccc1	NLRP3 yeast inh 61.2, CSC inhib 81.7 | NALP3 yeast conf 83.8 | Casp1 ASC ctr 59.5 | NALP3 retest 57.2
CCOc1c2ccoc2nc2c(OC)c(OC)ccc12	NLRP3 yeast inh 50 (no result: Beta apoptosis) | NALP3 yeast conf 68 | Casp1 ASC ctr inactive | NALP3 retest inactive
O=S(=O)(c1c(Cl)sc(Cl)c1Br)N1CCCC1	NLRP3 yeast inh 64 | NALP3 yeast conf 64 | Casp1 ASC ctr 62 | NALP3 retest 67
O=C(COc1ncnc2ccccc12)c1ccc2c(c1)OCCO2	NLRP3 yeast inh 53.0 | NALP3 yeast conf 69.4 | Casp1 ASC ctr inactive | NALP3 retest inactive
O=C(c1cccs1)c1coc2ccc(O)cc12	NLRP3 yeast inh 67 | NALP3 yeast conf 86 | Casp1 ASC ctr 87 | NALP3 retest 76
Cn1nnnc1SCC(=O)NC1CCCC1	none
Cn1c(=O)c2[nH]c(-c3ccccc3Cl)c(O)c2n(C)c1=O	none
CCN(CC)S(=O)(=O)c1ccc2c(c1)nc(SCc1nc3ccsc3c(=O)[nH]1)n2CC	none
O=C(Nc1nnc(-c2ccco2)s1)c1ccccc1	NLRP3 yeast inh 53.0 | NALP3 yeast conf 57.5 | Casp1 ASC ctr 57.4 | NALP3 retest inactive
CC(C)(C)Nc1ncnc2c1cnn2-c1ccccc1	NLRP3 yeast inh 66.3 | NALP3 yeast conf 73.9 | Casp1 ASC ctr 80.1 | NALP3 retest 73.4
CCOc1ccc(C(=O)Nc2ccccc2CC)cc1[N+](=O)[O-]	NLRP3 yeast inh 53 | NALP3 yeast conf 60 | Casp1 ASC ctr 53 | NALP3 retest 55

Screening data (PubChem)
